In brackets after ≈: the same amount, converted by molar mass.
Experiments:
[1] = test system: Plasmodium falciparum; assay: Antimalarial activity after 48 hrs against Plasmodium falciparum NF54 infected human erythrocytes by [3H]hypoxanthine uptake; format: functional, organism-based
Summary of the method: (§1)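 Modified [3H]hypoxanthine incorporation assay; infected human red blood cells exposed to serial drug dilutions for 48 h at 37 °C under reduced O2/elevated CO2, then [3H]hypoxanthine added and incubated a further 24 h; harvested on glass fiber filters, scintillation counted. IC50 from sigmoidal inhibition curve; duplicates, repeated at least once. NF54 is drug-sensitive, K1 is chloroquine/pyrimethamine-resistant.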

[2] = test system: Plasmodium falciparum; assay: Antimalarial activity after 48 hrs against Plasmodium falciparum K1 infected human erythrocytes by [3H]hypoxanthine uptake; format: functional, organism-based; summary of the method: as §1
[3] = Cytotoxicity against rat L6 cells after 72 hrs; format: cell-based; conditions: read-out: MIC

IC50 [1] [µg/mL] | IC50 [2] [µg/mL] | SMILES | MCC at 72 h [3] [µg/mL]
0.191 (≈ 0.469 µM) | 0.14 (≈ 0.344 µM) | COc1cc(O)c2c(c1-c1ccc(O)c3c(OC)cc(C)cc13)C[C@@H](C)N(C)[C@@H]2C [ANCISTROLIKOKINE A] | 90
0.538 (≈ 1.37 µM) | 0.208 (≈ 0.529 µM) | COc1cc(O)c(-c2ccc(OC)c3c(O)cc(C)cc23)c2c1[C@H](C)N[C@H](C)C2 [ANCISTROLIKOKINE B] | 30
6.23 (≈ 15.3 µM) | 0.924 (≈ 2.27 µM) | COc1cc(O)c(-c2ccc(OC)c3c(O)cc(C)cc23)c2c1[C@@H](C)N(C)[C@H](C)C2 [ANCISTROLIKOKINE C] | –
0.024 (≈ 0.0632 µM) | 0.072 (≈ 0.19 µM) | COc1cc(C)cc2c(-c3c(O)cc(O)c4c3C[C@@H](C)N[C@@H]4C)ccc(O)c12 [KORUPENSAMINE A] | 100

Source: ChEMBL document CHEMBL1155599, “Ancistrolikokines A-C: new 5,8'-coupled naphthylisoquinoline alkaloids from Ancistrocladus likoko” (J Nat Prod, 2000)
